Published values collected from several papers.
Target: Histamine H3 receptor (HRH3, Homo sapiens, UniProt Q9Y5N1)
Technique: radioligand

| Compound | observed | notes | Ki [µM] |
| --- | --- | --- | --- |
| CN(C)c1ccc(/C=C2\CCc3ccc(OCc4ccc(OCCCN5CCCCC5)cc4)cc3C2=O)cc1 | ligand displacement | cell membranes | 0.097 |
| O=C1NC(=O)C(c2ccccc2)(c2ccc(OCCCN3CCCCC3)cc2)N1 (centres unmarked) | ligand displacement | cell membranes | 0.579 |
| CN1CCN(c2cc(Nc3ccc(OCCCN4CCCCC4)cc3)nc(N)n2)CC1 | ligand displacement | cell membranes | 0.0118 |
| O=C1NC(c2ccccc2)(c2ccccc2)C(=O)N1CCCN1CCCCC1 | ligand displacement | cell membranes | 0.00615 |
| c1ccc(CNc2ccnc(Nc3ccc(OCCCN4CCCCC4)cc3)n2)cc1 | ligand displacement | cell membranes | 0.00449 |
| CCC(=O)c1ccc(OCCCCCCN2CCCC(C)C2)cc1 (centres unmarked) | ligand displacement | cell membranes | 0.039 |
| O=C1CCCc2ccc(OCCCN3CCCCC3)cc21 | ligand displacement | cell membranes | 0.089 |
| CC1CCCN(CCCCCCOc2ccc(-c3ccccc3)cc2)C1 (centres unmarked) | ligand displacement | cell membranes | 0.147 |
| CCCCN1CCC(COC(=O)c2ccc(N)c(OCF)c2)CC1 | cell-free assay |  | 3.1 |
| CN(C)c1ccc(/C=C/C=C2\CCc3cc(OCc4ccc(OCCCN5CCCCC5)cc4)ccc3C2=O)cc1 | ligand displacement | cell membranes | 0.068 |
| CCCc1ccc(OCCCCCCN2CCCC(C)C2)cc1 (centres unmarked) | ligand displacement | cell membranes | 0.0859 |
